Bioassay records from PubChem.
The list is not random: actives were taken first. Their share in the collection is about 2.2%.
TRAIL sens C8 = viability loss with TRAIL in NB7+C8 cells, primary screen, TRAIL sensitizer project, cell-based, ATPlite luminescence. inhibition (viability loss, TRAIL sensitization), % at 10 µM. hit rate 1% among 360,000;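 active means compounds causing at least 50% loss of cell viability in the single-dose screen, relative to plate controls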
FLuc stim CS = FLuc activators, initial screening, artefact control for FLuc-dependent activation tests, biochemical, ATPlite luminescence | 200,000 tested, under 10 active | ATPlite luciferase biochemical, 10 min; 0 = ATP-free wells, 1 = DMSO control | activation factor at 10 µM | Luciferin 4-monooxygenase (Photinus pyralis), P08659;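 active means luciferase activation factor, scaled between plate controls, of at least 2 with compound at 10 µM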
Target sequence (P08659 whole entry, looked up): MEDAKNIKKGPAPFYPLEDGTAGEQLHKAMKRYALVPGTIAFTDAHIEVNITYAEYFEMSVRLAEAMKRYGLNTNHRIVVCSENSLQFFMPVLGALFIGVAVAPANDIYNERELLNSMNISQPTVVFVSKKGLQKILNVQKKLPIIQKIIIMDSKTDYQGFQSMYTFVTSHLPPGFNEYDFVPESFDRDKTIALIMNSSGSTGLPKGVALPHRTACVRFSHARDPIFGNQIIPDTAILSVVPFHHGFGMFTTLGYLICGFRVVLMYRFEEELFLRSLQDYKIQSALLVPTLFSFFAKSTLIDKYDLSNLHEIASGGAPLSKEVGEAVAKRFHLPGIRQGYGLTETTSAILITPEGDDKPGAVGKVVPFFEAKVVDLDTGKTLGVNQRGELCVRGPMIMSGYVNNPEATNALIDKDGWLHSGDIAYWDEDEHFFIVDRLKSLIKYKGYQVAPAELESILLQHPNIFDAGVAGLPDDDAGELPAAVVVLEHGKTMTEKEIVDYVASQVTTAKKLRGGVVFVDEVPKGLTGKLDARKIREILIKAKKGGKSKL
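Assay system: Luciferase/luciferin detection reagent, cell-free biochemical luciferase assay / Read-out: luciferase activation / Benchmarks: No-ATP low control, compound-free enzyme-plus-ATP high control / Medium: PBS buffer for ATP / Detection: luminescence measurement of luciferase light output / Schedule: 10 min at ambient temperature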
PPC-1+TRAIL kill = compounds killing PPC-1 cancer cells with TRAIL present, primary screen, TRAIL potentiator project, ATPLite luminescence, uHTS | PPC-1 cells + TRAIL, ATPLite viability luminescence | cell killing (% activity), % at 4 µM or 5 µM | hit rate 0.41% among 220,000;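 active means cell killing above 50% in the first pass at 4 µM, then a duplicate retest at 5 µM averaging 50% or more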
APP 5'UTR act = activators of APP 5'UTR luciferase reporter, primary screen, SH-SY5Y cells. SH-SY5Y APP 5'UTR luciferase reporter, luminescence; zero percent = DMSO vehicle wells. activation, % at 2 µM. hit rate 1% among 190,000;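 active means activation above a set limit, based on mean plus 3 SD of controls, cut at about 140% in these data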
FLuc inh counter = firefly luciferase enzyme inhibitors, primary screen, artefact control for luciferase-based inhibitor screens, biochemical, luminescence, ATPLite; AID 1006, 2008; 10 min; Luciferin 4-monooxygenase (Photinus pyralis), P08659; inhibition, % at 10 µM; hit rate 1.5% among 200,000;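 active means inhibition above about 50% when tested at 10 µM, limit read from the data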
NF-kB expr up = activators of NF-kB expression in neurons, primary screen, cell-based, HTS; human neuronal cells, NF-kB reporter expression; hits give high values; fold change at 12.5 µM; hit rate 1.6% among 190,000; in the data active means fold change above about 3.3
PPC-1 tox = cytotoxicity in PPC-1 cells, confirmation, cytotoxicity control for TRAIL apoptosis potentiator project, cell-based, ATP content luminescence | hit rate 50% among 1,200 | shares compounds with PPC-1+TRAIL kill | cytotoxicity, % at 5 µM | PPC-1 viability, ATPlite luminescence, overnight;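 active means reconfirmed compounds whose average cytotoxicity reaches 50% or more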
Large screens that a line does not name were inactive (follow-up assays come after a bar, where shown).

CCC(=NCc1ccco1)c1c(C(F)(F)F)[nH]n(-c2nc3ccccc3s2)c1=O	none
CCCCCCCn1c2c(c(=N)c3ccccc31)CCC2	TRAIL sens C8 60 | PPC-1 tox inactive
COc1ccc(C(=O)c2coc(-c3ccccc3C(=O)O)c2C(=O)O)cc1	none
COC(=O)c1ccc(CNC(=O)Cn2nnnc2CN(C)C(C)C)cc1	none (no result: FLuc stim CS, PPC-1+TRAIL kill, APP 5'UTR act, FLuc inh counter, NF-kB expr up)
Cc1ccc(NC2=C/C(=N/S(=O)(=O)c3cccs3)c3ccccc3C2=O)cc1C	none
O=C(O)Cc1ccc(NC(=O)Cc2ccc3ccccc3c2)cc1	none (no result: FLuc stim CS, PPC-1+TRAIL kill, APP 5'UTR act, FLuc inh counter, NF-kB expr up)
CC(Oc1ccc(-c2ccccc2)cc1)C(=O)N/N=C/c1cccnc1 (stereo unspecified)	none (no result: FLuc stim CS, PPC-1+TRAIL kill, APP 5'UTR act, FLuc inh counter, NF-kB expr up)
Cc1noc(C)c1C(=O)Nc1cccc(S(=O)(=O)N2CCOCC2)c1	none (no result: FLuc stim CS, PPC-1+TRAIL kill, APP 5'UTR act, FLuc inh counter, NF-kB expr up)
CC(=O)Nc1ccc(NC2=C/C(=N/S(=O)(=O)c3cccs3)c3ccccc3C2=O)cc1	TRAIL sens C8 84, PPC-1+TRAIL kill 73 | PPC-1 tox 74
CCOC(=O)CSc1nnc(NC(=O)c2ccco2)s1	none (no result: FLuc stim CS, PPC-1+TRAIL kill, APP 5'UTR act, FLuc inh counter, NF-kB expr up)
Clc1cccc(-c2nnc(-c3ccno3)o2)c1	none (no result: FLuc stim CS, APP 5'UTR act, FLuc inh counter, NF-kB expr up)
Cc1ccc(NCc2cccc(B(O)O)c2)cc1	none (no result: FLuc stim CS, PPC-1+TRAIL kill, APP 5'UTR act, FLuc inh counter, NF-kB expr up)
O=C(CN1CCC(NC(=O)c2ccccc2F)CC1)Nc1ccc2c(c1)OCCO2	none | PPC-1 tox inactive
COc1ccccc1/C=N/NC(=Nc1ccc(C)cc1)c1nc2ccccc2s1	none (no result: TRAIL sens C8)
C/C(=N/OCC(=O)Nc1ccc(C)cc1C)c1cccs1	none | PPC-1 tox inactive
COc1ccc(C(=O)Nc2ccc3c(c2)OCCO3)cc1	TRAIL sens C8 72, PPC-1+TRAIL kill 75, APP 5'UTR act 156, FLuc inh counter 90, NF-kB expr up 6 | PPC-1 tox 73
O=C(NC1CC1)C1CCN(C2CCN(C(=O)c3ccc4cccc(F)c4n3)CC2)CC1	none
CCOc1ccc(C2C(C#N)=C(N)SC(N)=C2C#N)cc1OCC	none (no result: APP 5'UTR act) | PPC-1 tox inactive
CSc1nnc(-c2ccccc2SC)o1	none
COc1ccc(C(C)(NC(C)=O)c2nc(-c3cccc(NC(C)=O)c3)cs2)cc1 (stereo unspecified)	none (no result: FLuc stim CS, PPC-1+TRAIL kill, APP 5'UTR act, FLuc inh counter, NF-kB expr up)
O=C(c1ccc(Br)o1)N1CCN(c2ccc3nnc(-c4ccccc4)n3n2)CC1	none
Cc1ccc(/C=C/C(=O)C2C(=O)c3ccccc3C2=O)cc1	TRAIL sens C8 85, PPC-1+TRAIL kill 95, FLuc inh counter 97 | PPC-1 tox 94
N/C(=N\OC(=O)c1ccc(F)cc1)c1nonc1N	none
CC(=O)Nc1cccc(NC(=O)Nc2ccc(C(C)=O)cc2)c1	none
Cc1ccc(NC(=O)c2ccc3c(c2)OCCO3)cc1	TRAIL sens C8 67, PPC-1+TRAIL kill 56, APP 5'UTR act 145, FLuc inh counter 89, NF-kB expr up 4.1 | PPC-1 tox 56
CCN(CC)C(=O)CN(c1ccc(F)c(Cl)c1)S(C)(=O)=O	none | PPC-1 tox inactive
O=C(O)CC(NC(=O)c1ccccc1NC(=O)c1ccccc1)C(=O)O (stereo unspecified)	none | PPC-1 tox inactive
O=c1oc(/C=C/c2ccccc2)nc2sc3c(c12)CCC3	none | PPC-1 tox inactive
CC(=O)Nc1cc(C)nn1-c1nc2ccccc2s1	none
S=c1[nH]nc(SCc2ccccc2)c2[nH]cnc12	none (no result: FLuc stim CS, PPC-1+TRAIL kill, APP 5'UTR act, FLuc inh counter, NF-kB expr up)
CCn1c(SCC(=O)NC2CC2)nnc1-c1ccc(F)cc1	none (no result: FLuc stim CS, PPC-1+TRAIL kill, APP 5'UTR act, FLuc inh counter, NF-kB expr up)
CC(C)(C)C1=C(C#N)C(c2cc3c(cc2Br)OCO3)C(C#N)=C(N)O1 (stereo unspecified)	none (no result: APP 5'UTR act, NF-kB expr up) | PPC-1 tox inactive
NC(=O)CC(NC(=O)Cc1ccc(Br)cc1)c1ccc(NCc2ccc(F)c(F)c2)c([N+](=O)[O-])c1 (stereo unspecified)	none (no result: FLuc stim CS, APP 5'UTR act, FLuc inh counter, NF-kB expr up)
COc1ccc(N/N=C/c2c(C(=O)O)ccc3ccccc23)cc1	none (no result: FLuc stim CS, APP 5'UTR act, FLuc inh counter, NF-kB expr up) | PPC-1 tox inactive
